# Several values for one entry are separate records, joined by “and”; a condition that tells them apart may be missing. Equal entries are not always repeated.
# System: U2OS
# Experiment: Multiplex assay against U2OS
# Format: toxicity, cell-based
# Conditions: human, number of replicates 2
# Outline: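 Tubulin, mitochondrial-mass and membrane-permeability phenotypes are per cents of healthy-nucleus cells. Cells were gated by CellPathfinder machine learning into Hoechst high-intensity objects or normal cells, normal cells into healthy, pyknosed or fragmented nuclei, and pyknosed cells into mitotic or apoptotic. Before that, live cells stained at seeding with Hoechst33342, BioTracker Green Microtubule Cytoskeleton Dye, MitoTracker Red and Annexin V Alexa Fluor 680 were imaged on a CQ1 microscope at 37°C and 5% CO2 after compound addition.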
# [1] = 12 h, 1 µM, compound concentration 1 uM
# [2] = 12 h, 10 µM, compound concentration 10 uM
# [3] = 24 h, 1 µM, compound concentration 1 uM
# [4] = 24 h, 10 µM, compound concentration 10 uM
# [5] = 48 h, 1 µM, compound concentration 1 uM
# [6] = 48 h, 10 µM, compound concentration 10 uM
smiles,measurement,setting,value
Cc1ccc2c(N)c(C(=O)NC3CCc4cc(N5CC6CCC(C5)N6)ccc4C3)sc2n1.O=CO (stereo not given),Population Apoptotic (%),[1],100% and 51%
same,Population Fragmented Nuclei (%),[1],11% and 6%
same,Population Healthy Nuclei (%),[1],70% and 76%
same,Population Hoechst High Intensity Objects (%),[1],0%
same,Population Membrane Permeable-Phenotype (%),[1],16% and 7%
same,Population Normal (%),[1],100%
same,Population Pyknosed Nuclei (%),[1],17% and 16%
same,Population Tubulin-Different-Phenotype (%),[1],19% and 25%
same,Population Apoptotic (%),[2],36% and 24%
same,Population Healthy Nuclei (%),[2],22% and 29%
same,Population Hoechst High Intensity Objects (%),[2],3% and 12%
same,Population Membrane Permeable-Phenotype (%),[2],16% and 11%
same,Population Mitochondria Different-Phenotype (%),[2],50% and 51%
same,Population Mitotic Cells (%),[2],63% and 75%
same,Population Normal (%),[2],96% and 87%
same,Population Pyknosed Nuclei (%),[2],35% and 56%
same,Population Tubulin-Different-Phenotype (%),[2],50%
same,Population Apoptotic (%),[3],69% and 75%
same,Population Fragmented Nuclei (%),[3],4% and 5%
same,Population Healthy Nuclei (%),[3],69% and 77%
same,Population Hoechst High Intensity Objects (%),[3],0%
same,Population Membrane Permeable-Phenotype (%),[3],17% and 6%
same,Population Mitotic Cells (%),[3],30% and 24%
same,Population Normal (%),[3],100%
same,Population Pyknosed Nuclei (%),[3],26% and 16%
same,Population Tubulin-Different-Phenotype (%),[3],26% and 23%
same,Population Apoptotic (%),[4],56%
same,Population Healthy Nuclei (%),[4],19% and 22%
same,Population Hoechst High Intensity Objects (%),[4],8% and 11%
same,Population Mitochondria Different-Phenotype (%),[4],75% and 69%
same,Population Mitotic Cells (%),[4],43%
same,Population Normal (%),[4],91% and 88%
same,Population Pyknosed Nuclei (%),[4],39% and 64%
same,Population Tubulin-Different-Phenotype (%),[4],50% and 60%
same,Population Apoptotic (%),[5],80% and 88%
same,Population Fragmented Nuclei (%),[5],7% and 5%
same,Population Healthy Nuclei (%),[5],49% and 66%
same,Population Hoechst High Intensity Objects (%),[5],0%
same,Population Membrane Permeable-Phenotype (%),[5],14% and 19%
same,Population Mitochondria Different-Phenotype (%),[5],25% and 53%
same,Population Mitotic Cells (%),[5],20% and 11%
same,Population Normal (%),[5],100%
same,Population Pyknosed Nuclei (%),[5],43% and 28%
same,Population Tubulin-Different-Phenotype (%),[5],21% and 40%
same,Population Apoptotic (%),[6],53% and 87%
same,Population Healthy Nuclei (%),[6],31% and 12%
same,Population Membrane Permeable-Phenotype (%),[6],53% and 57%
same,Population Mitochondria Different-Phenotype (%),[6],84%
same,Population Normal (%),[6],95% and 83%
same,Population Pyknosed Nuclei (%),[6],36% and 80%
same,Population Tubulin-Different-Phenotype (%),[6],100% and 73%
CSc1cc2c(cc1C(F)(F)F)N(C(=O)Nc1cccnc1)CC2,Population Apoptotic (%),[1],33% and 45%
same,Population Healthy Nuclei (%),[1],61% and 90%
same,Population Hoechst High Intensity Objects (%),[1],0%
same,Population Membrane Permeable-Phenotype (%),[1],0% and 2%
same,Population Mitochondria Different-Phenotype (%),[1],0% and 1%
same,Population Mitotic Cells (%),[1],66% and 54%
same,Population Normal (%),[1],100%
same,Population Pyknosed Nuclei (%),[1],17% and 8%
same,Population Tubulin-Different-Phenotype (%),[1],71% and 84%
same,Population Apoptotic (%),[2],42% and 66%
same,Population Healthy Nuclei (%),[2],82% and 50%
same,Population Hoechst High Intensity Objects (%),[2],0% and 3%
same,Population Membrane Permeable-Phenotype (%),[2],0% and 7%
same,Population Mitochondria Different-Phenotype (%),[2],0%
same,Population Mitotic Cells (%),[2],57% and 33%
same,Population Normal (%),[2],100% and 96%
same,Population Pyknosed Nuclei (%),[2],12% and 11%
same,Population Tubulin-Different-Phenotype (%),[2],94% and 38%
same,Population Apoptotic (%),[3],60% and 26%
same,Population Healthy Nuclei (%),[3],69% and 89%
same,Population Hoechst High Intensity Objects (%),[3],0%
same,Population Membrane Permeable-Phenotype (%),[3],3% and 1%
same,Population Mitochondria Different-Phenotype (%),[3],0%
same,Population Mitotic Cells (%),[3],40% and 73%
same,Population Normal (%),[3],100%
same,Population Pyknosed Nuclei (%),[3],12% and 6%
same,Population Tubulin-Different-Phenotype (%),[3],66% and 84%
same,Population Apoptotic (%),[4],100% and 45%
same,Population Healthy Nuclei (%),[4],66% and 88%
same,Population Hoechst High Intensity Objects (%),[4],2% and 0%
same,Population Membrane Permeable-Phenotype (%),[4],0% and 1%
same,Population Mitochondria Different-Phenotype (%),[4],0% and 1%
same,Population Normal (%),[4],97% and 100%
same,Population Pyknosed Nuclei (%),[4],11% and 7%
same,Population Tubulin-Different-Phenotype (%),[4],58% and 93%
same,Population Apoptotic (%),[5],83% and 46%
same,Population Fragmented Nuclei (%),[5],6% and 2%
same,Population Healthy Nuclei (%),[5],83% and 90%
same,Population Hoechst High Intensity Objects (%),[5],3% and 0%
same,Population Membrane Permeable-Phenotype (%),[5],6% and 1%
same,Population Mitochondria Different-Phenotype (%),[5],0%
same,Population Normal (%),[5],96% and 100%
same,Population Pyknosed Nuclei (%),[5],10% and 6%
same,Population Tubulin-Different-Phenotype (%),[5],67% and 85%
same,Population Apoptotic (%),[6],29% and 42%
same,Population Fragmented Nuclei (%),[6],3% and 10%
same,Population Healthy Nuclei (%),[6],89% and 75%
same,Population Hoechst High Intensity Objects (%),[6],0% and 2%
same,Population Membrane Permeable-Phenotype (%),[6],1% and 0%
same,Population Mitochondria Different-Phenotype (%),[6],0%
same,Population Mitotic Cells (%),[6],70% and 57%
same,Population Normal (%),[6],100% and 98%
same,Population Pyknosed Nuclei (%),[6],7% and 14%
same,Population Tubulin-Different-Phenotype (%),[6],94% and 40%
